Results: ChEMBL document CHEMBL1156347, “Immunomodulatory constituents from an Ascomycete, Eupenicillium crustaceum, and revised absolute structure of macrophorin D” (J Nat Prod, 2001)
Values after ≈ are worked out from the molar mass of the structure shown.

Columns and labels:
[1] = test system: T-cell; experiment: Ratio of IC50 for mouse T cells proliferation to IC50 for mouse B cells proliferation; format: functional
[2] = Immunosuppressant activity in mouse T cells assessed as inhibition of concanavalin A-induced cell proliferation; format: functional, cell-based
Procedure, shortened: (§1)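 Splenic lymphocytes from male BALB/c mice aged 7-11 weeks, stimulated with concanavalin A (T cells) or LPS (B cells). Proliferation read as formation of MTT-formazan from exogenous MTT in the lymphocytes. Seven concentrations tested, each point the mean of 3 experiments. IC50 read from the concentration-versus-proliferation curve.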

[3] = Immunosuppressant activity in mouse B cells assessed as inhibition of LPS-induced cell proliferation; format: functional, cell-based; procedure, shortened: as §1

SMILES	Ratio IC50 [1]	IC50 [2] [µg/mL]	IC50 [3] [µg/mL]
C=C1CC[C@H]2C(C)(C)CCC[C@]2(C)[C@H]1C[C@@]12O[C@@H]1C(=O)C(COC(=O)C[C@@](C)(O)CC(=O)O)=CC2=O	2	4.5 (≈ 8.95 µM)	2 (≈ 3.98 µM)
C=C1CC[C@H]2C(C)(C)CCC[C@]2(C)[C@H]1C[C@@]12O[C@@H]1C(=O)C(CO)=CC2=O	2	0.5 (≈ 1.39 µM)	0.25 (≈ 0.697 µM)
Cn1cnc([N+](=O)[O-])c1Sc1ncnc2[nH]cnc12 [AZATHIOPRINE]	–	2.7 (≈ 9.74 µM)	2.7 (≈ 9.74 µM)
C=CC[C@@H]1/C=C(\C)C[C@H](C)C[C@H](OC)[C@H]2O[C@@](O)(C(=O)C(=O)N3CCCC[C@H]3C(=O)O[C@H](/C(C)=C/[C@@H]3CC[C@@H](O)[C@H](OC)C3)[C@H](C)[C@@H](O)CC1=O)[C@H](C)C[C@@H]2OC [TACROLIMUS ANHYDROUS]	–	1.5e-05 (≈ 1.87e-05 µM)	0.0016 (≈ 0.00199 µM)
